Measurements reported in ChEMBL document CHEMBL3751813, “Nonpeptidic Amphiphilic Xanthone Derivatives: Structure-Activity Relationship and Membrane-Targeting Properties” (J Med Chem, 2016).
Converted amounts (≈) assume the structure as drawn.

Tests used:
[1] = Selectivity index, ratio of HC50 for hemolytic activity against New Zealand white rabbit RBC to MIC for clinical isolates of Staphylococcus aureus DM4001
Bacillus cereus = test: Antibacterial activity against clinical isolates of Bacillus cereus ATCC 11778 after 24 hrs by […]; format: functional; details: ATCC 11778, 24 h
Staphylococcus aureus [2] = test: Antibacterial activity against clinical isolates of methicillin-resistant Staphylococcus aureus DM9808R after 24 hrs by […]; format: functional
[3] = Hemolytic activity against New Zealand white rabbit RBC after 1 hr by microplate reader analysis; format: ADME, cell-based, Oryctolagus cuniculus, Erythrocyte; details: rabbit red blood cells
Method in brief: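 Rabbit RBCs spun from serum at 3,000 rpm for 10 min and washed twice in PBS. Mixed with compound in DMF at 4% v/v RBCs, 1 h at 37 °C. After centrifugation, hemoglobin in the supernatant read at 576 nm. 2% Triton X-100 was the positive control and 1% DMF the negative control.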

Staphylococcus aureus [4] = test: Induction of membrane permeabilization in clinical isolates of Staphylococcus aureus DM4001 assessed as ATP leakage at MIC incubated for 10 mins by firefly luciferase based luminometry analysis; format: functional
Method in brief: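 Exponential-phase cells washed twice in 20 mM PBS pH 7 and set to OD620 0.3. Exposed 10 min at 37 °C, then spun at 4000 rpm for 5 min. Supernatant mixed with luciferase reagent (1 mM DTT, 0.5 mM D-luciferin, 1.25 µg/mL firefly luciferase). Luminescence read over 30 cycles.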

Staphylococcus aureus [5] = test: Induction of membrane permeabilization in clinical isolates of Staphylococcus aureus DM4001 at MIC by SYTOX green uptake assay; format: functional
Method in brief: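 Exponential-phase cells washed twice in 20 mM PBS pH 7 and adjusted to OD620 0.09. Given 3 µM SYTOX Green and kept in the dark until fluorescence was stable, then compound added. Fluorescence followed in a stirred cuvette at ex 504/em 523 nm. Melittin 10 µg/mL was the positive control. Run at least twice; one run reported.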

Staphylococcus aureus [6] = test: Antibacterial activity against clinical isolates of Staphylococcus aureus DM4001R after 24 hrs by […]; format: functional
Staphylococcus aureus [7] = test: Antibacterial activity against clinical isolates of methicillin-resistant Staphylococcus aureus DM21455 after 24 hrs by […]; format: functional; details: DM21455, 24 h

Row | Structure (SMILES) | Selectivity ratio [1] | MIC (Bacillus cereus) [µg/mL] | MIC (Staphylococcus aureus [2]) [µg/mL] | HC50 at 1 h [3] [µg/mL] | Activity (Staphylococcus aureus [4]) [µM] | Activity (Staphylococcus aureus [5]) [cps] | MIC (Staphylococcus aureus [6]) [µg/mL] | MIC (Staphylococcus aureus [7]) [µg/mL]
1 | CCCN(C)CCCCOc1cc2oc3cc(OCCCCN(C)CCC)c(OC)c(CC=C(C)C)c3c(=O)c2c(O)c1CC=C(C)C | 1.3 | 12.5 (≈ 18.8 µM) | 25 (≈ 37.6 µM) | 32.6 | 3.945 | 87537 | 25 (≈ 37.6 µM) | 12.5 (≈ 18.8 µM)
2 | O=c1c2ccc(OCCCCN3CCCC3)cc2oc2cc(OCCCCN3CCCC3)cc(O)c12 |  | > 50 | > 50 | > 200 |  |  | > 50 | > 50
3 | COc1c(OCCCCN2CCCC2)cc2oc3cc(OCCCCN4CCCC4)c(CCC(C)C)c(O)c3c(=O)c2c1CCC(C)C | 1.4 | 6.25 (≈ 9.4 µM) | 6.25 (≈ 9.4 µM) | 34.8 |  |  | 12.5 (≈ 18.8 µM) | 6.25 (≈ 9.4 µM)
4 | CCCN(CC)CCCCOc1cc2oc3cc(OCCCCN(CC)CCC)c(OC)c(CC=C(C)C)c3c(=O)c2c(O)c1CC=C(C)C | 5.1 | 25 (≈ 36.1 µM) | 6.25 (≈ 9.02 µM) | 63.3 | 12.736 | 82176 | 6.25 (≈ 9.02 µM) | 12.5 (≈ 18 µM)
5 | COc1c(OCCCCN2CCC(O)CC2)cc2oc3cc(OCCCCN4CCC(O)CC4)c(CC=C(C)C)c(O)c3c(=O)c2c1CC=C(C)C | 5.8 | 6.25 (≈ 8.67 µM) | 3.12 (≈ 4.33 µM) | 36 | 5.938 | 50250 | 6.25 (≈ 8.67 µM) | 12.5 (≈ 17.3 µM)
6 | CCCCN(C)CCCCOc1cc2oc3cc(OCCCCN(C)CCCC)c(OC)c(CC=C(C)C)c3c(=O)c2c(O)c1CC=C(C)C | 1.2 | 25 (≈ 36.1 µM) | 50 (≈ 72.2 µM) | 60.5 | 8.862 | 114095 | 50 (≈ 72.2 µM) | 25 (≈ 36.1 µM)
7 | COc1c(OCCCCN2CCSCC2)cc2oc3cc(OCCCCN4CCSCC4)c(CC=C(C)C)c(O)c3c(=O)c2c1CC=C(C)C |  | > 50 | > 50 | > 200 | 0.005 | 7129 | > 50 | > 50
8 | COc1c(OCCCCN(CCO)CCO)cc2oc3cc(OCCCCN(CCO)CCO)c(CC=C(C)C)c(O)c3c(=O)c2c1CC=C(C)C |  | 3.12 (≈ 4.29 µM) | 1.56 (≈ 2.14 µM) | 60.6 | 3.741 | 59694 | 3.12 (≈ 4.29 µM) | 0.78 (≈ 1.07 µM)
9 | COc1c(OCCCCN2CCNCC2)cc2oc3cc(OCCCCN4CCNCC4)c(CC=C(C)C)c(O)c3c(=O)c2c1CC=C(C)C | 11.5 | 12.5 (≈ 18.1 µM) | 6.25 (≈ 9.05 µM) | 72.1 | 3.154 | 24629 | 6.25 (≈ 9.05 µM) | 12.5 (≈ 18.1 µM)
10 | COc1c(OCCCCn2cncn2)cc2oc3cc(OCCCCn4cncn4)c(CC=C(C)C)c(O)c3c(=O)c2c1CC=C(C)C |  | > 50 | > 50 | > 200 | 0.416 | 1979 | > 50 | > 50
11 | COc1c(OCCCCN2CCOCC2)cc2oc3cc(OCCCCN4CCOCC4)c(CC=C(C)C)c(O)c3c(=O)c2c1CC=C(C)C |  | > 50 | > 50 | > 200 | 0.229 | 6358 | > 50 | > 50
12 | COc1c(OCCCCN2CCN(CCN(C)C)CC2)cc2oc3cc(OCCCCN4CCN(CCN(C)C)CC4)c(CC=C(C)C)c(O)c3c(=O)c2c1CC=C(C)C | 5.7 | 6.25 (≈ 7.5 µM) | 3.12 (≈ 3.75 µM) | 35.9 | 2.975 | 5850 | 6.25 (≈ 7.5 µM) | 3.12 (≈ 3.75 µM)
13 | CCCN(CCC)CCCCOc1cc2oc3cc(OCCCCN(CCC)CCC)c(OC)c(CC=C(C)C)c3c(=O)c2c(O)c1CC=C(C)C | > 8 | 50 (≈ 69.3 µM) | 50 (≈ 69.3 µM) | > 200 | 5.123 | 53637 | 25 (≈ 34.7 µM) | 25 (≈ 34.7 µM)
14 | COc1c(OCCCCN(C)C)cc2oc3cc(OCCCCN(C)C)c(CCC(C)C)c(O)c3c(=O)c2c1CCC(C)C | 4.9 | 12.5 (≈ 20.4 µM) | 25 (≈ 40.8 µM) | 60.7 |  |  | 12.5 (≈ 20.4 µM) | 12.5 (≈ 20.4 µM)
15 | COc1c(OCCCCNC(=N)N)cc2oc3cc(OCCCCNC(=N)N)c(CC=C(C)C)c(O)c3c(=O)c2c1CC=C(C)C | 20.5 | 6.25 (≈ 9.81 µM) | 6.25 (≈ 9.81 µM) | 64.1 | 2.237 | 68378 | 3.12 (≈ 4.91 µM) | 6.25 (≈ 9.81 µM)
16 | CCN(C)CCCCOc1cc2oc3cc(OCCCCN(C)CC)c(OC)c(CC=C(C)C)c3c(=O)c2c(O)c1CC=C(C)C | 16.1 | 6.25 (≈ 9.81 µM) | 6.25 (≈ 9.81 µM) | 25.1 | 1.734 | 12456 | 1.56 (≈ 2.45 µM) | 1.56 (≈ 2.45 µM)
17 | COc1c(OCCCCN2CCN(C(=O)OC(C)(C)C)CC2)cc2oc3cc(OCCCCN4CCN(C(=O)OC(C)(C)C)CC4)c(CC=C(C)C)c(O)c3c(=O)c2c1CC=C(C)C |  | > 50 | > 50 | > 200 |  |  | > 50 | > 50
18 | COc1c(OCCCCn2cccn2)cc2oc3cc(OCCCCn4cccn4)c(CC=C(C)C)c(O)c3c(=O)c2c1CC=C(C)C |  | > 50 | > 50 | > 200 | 0.31 | 3445 | > 50 | > 50
19 | CCN(CCCCOc1cc2oc3cc(OCCCCN(CC)C(C)C)c(OC)c(CC=C(C)C)c3c(=O)c2c(O)c1CC=C(C)C)C(C)C | 2.2 | 12.5 (≈ 18 µM) | 12.5 (≈ 18 µM) | 54.6 | 5.407 | 97824 | 25 (≈ 36.1 µM) | 25 (≈ 36.1 µM)
20 | CCCCCN(C)CCCCOc1cc2oc3cc(OCCCCN(C)CCCCC)c(OC)c(CC=C(C)C)c3c(=O)c2c(O)c1CC=C(C)C | > 8 | 12.5 (≈ 17.3 µM) | 25 (≈ 34.7 µM) | > 200 | 8.949 | 47166 | 25 (≈ 34.7 µM) | 25 (≈ 34.7 µM)
21 | CCCCCCN(C)CCCCOc1cc2oc3cc(OCCCCN(C)CCCCCC)c(OC)c(CC=C(C)C)c3c(=O)c2c(O)c1CC=C(C)C | > 4 | 50 (≈ 66.7 µM) | 50 (≈ 66.7 µM) | > 200 | 8.545 | 74047 | 50 (≈ 66.7 µM) | 50 (≈ 66.7 µM)
22 | COc1c(OCCCCI)cc2oc3cc(OCCCCI)c(CC=C(C)C)c(OCCCCI)c3c(=O)c2c1CC=C(C)C |  | 50 (≈ 52.3 µM) | > 50 | > 200 |  |  | > 50 | > 50
23 | COc1c(OCCCCN2CCCCC2)cc2oc3cc(OCCCCN4CCCCC4)c(CC=C(C)C)c(O)c3c(=O)c2c1CC=C(C)C | 24.7 | 6.25 (≈ 9.07 µM) | 1.56 (≈ 2.26 µM) |  | 0.626 | 2797 | 0.78 (≈ 1.13 µM) | 1.56 (≈ 2.26 µM)
24 | COc1c(OCCCCN2CCN(C)CC2)cc2oc3cc(OCCCCN4CCN(C)CC4)c(CC=C(C)C)c(O)c3c(=O)c2c1CC=C(C)C | 5.2 | 12.5 (≈ 17.4 µM) | 12.5 (≈ 17.4 µM) | 32.3 | 3.727 | 7129 | 6.25 (≈ 8.69 µM) | 12.5 (≈ 17.4 µM)
25 | CCN(CCO)CCCCOc1cc2oc3cc(OCCCCN(CC)CCO)c(OC)c(CC=C(C)C)c3c(=O)c2c(O)c1CC=C(C)C | 5.1 | 3.12 (≈ 4.48 µM) | 3.12 (≈ 4.48 µM) | 31.8 | 5.027 | 112772 | 6.25 (≈ 8.97 µM) | 6.25 (≈ 8.97 µM)
26 | COc1c(OCCCCN2C(=O)c3ccccc3C2=O)cc2oc3cc(OCCCCN4C(=O)c5ccccc5C4=O)c(CC=C(C)C)c(O)c3c(=O)c2c1CC=C(C)C |  | > 50 | > 50 | > 200 |  |  | > 50 | > 50
27 | CCN1CCN(CCCCOc2cc3oc4cc(OCCCCN5CCN(CC)CC5)c(OC)c(CC=C(C)C)c4c(=O)c3c(O)c2CC=C(C)C)CC1 | 5.5 | 25 (≈ 33.5 µM) | 12.5 (≈ 16.7 µM) | 138 | 7.822 | 15095 | 25 (≈ 33.5 µM) | 6.25 (≈ 8.37 µM)
28 | COc1c(OCCCCn2ccnc2)cc2oc3cc(OCCCCn4ccnc4)c(CC=C(C)C)c(O)c3c(=O)c2c1CC=C(C)C |  | > 50 | > 50 | > 200 |  |  | > 50 | > 50
29 | COc1c(OCCCCN2CCCC2)cc2oc3cc(OCCCCN4CCCC4)c(CC=C(C)C)c(O)c3c(=O)c2c1CC=C(C)C | 16 | 6.25 (≈ 9.46 µM) | 1.56 (≈ 2.36 µM) |  | 0.465 | 814 | 1.56 (≈ 2.36 µM) | 1.56 (≈ 2.36 µM)
